Measured values from ChEMBL document CHEMBL5678805, “Intermittent administration of MEK inhibitor GDC-0973 plus PI3K inhibitor GDC-0941 triggers robust apoptosis and tumor growth inhibition” (Cancer Res, 2012).
Activity calls are given as the source filed them. The rule behind the calls is not given here.

What was measured:
[1] = target: Serine/threonine-protein kinase pim-2 (Homo sapiens, UniProt Q9P1W9); test: Inhibition of PIM2 (unknown origin)
[2] = target: Tyrosine-protein kinase BTK (Homo sapiens, UniProt Q06187); test: Inhibition of Btk (unknown origin)
[3] = target: Inhibitor of nuclear factor kappa-B kinase subunit alpha (Homo sapiens, UniProt O15111); test: Inhibition of IKKa (unknown origin)
[4] = system: NCI-H2122; test: Antitumor activity against human NCI-H2122 cells xenografted in mouse assessed as tumor growth inhibition at 5 mg/kg, po administered once a day for 21 days in presence of 4-(2-(1H-indazol-4-yl)-6-((4-(methylsulfonyl)piperazin-1-yl)methyl)thieno[3,2-d]pyrimidin-4-yl)morpholine; assay type: functional; conditions: NCI-H2122, 504 h, time 21 day, read-out: TGI
Outline: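 Mice bearing NCI-H2122 xenografts were given MEK inhibitor, PI3K inhibitor, or both, orally once daily for 21 consecutive days at the doses labeled. Caliper tumor volumes were calculated as (L×W×W)/2. %TGI was derived from the AUC of the fitted growth curve per day relative to vehicle.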

[5] = system: 537-mel; test: Antitumor activity against human 537-mel cells harboring PTEN null mutation xenografted in mouse assessed as tumor growth inhibition at 10 mg/kg, po; assay type: functional; conditions: read-out: TGI
Outline: (§1)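 Mice carrying human tumor xenografts dosed orally once daily for 21 consecutive days. Tumor volume measured by calipers as (L×W×W)/2. %TGI = 100×[1 − AUC(treatment/day)/AUC(vehicle/day)], using the area under the fitted growth curve relative to vehicle.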

[6] = system: A2058; test: (§2) Antitumor activity against human A2058 cells harboring BRAF V600E/PTEN deletion mutant xenografted in mouse assessed as suppression of AKT phosphorylation at 15 mg/kg, po administered every third day for 21 days and measured after 72 hrs post dose by Western blot analysis; assay type: functional, organism-based; conditions: time 576.0 hrs
[7] = system: A2058; test: Antitumor activity against human A2058 cells xenografted in mouse assessed as tumor growth inhibition at 15 mg/kg, po administered every third day for 21 days; assay type: functional; conditions: A2058, 504 h, time 21 day, read-out: TGI
Outline: (§3)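 Human tumor xenografts in mice. Drugs given orally, as single agents or combined with the PI3K inhibitor. Schedules were daily (QD) or every third day (Q3D) over 21 days. Tumor volume was measured by caliper as (L×W×W)/2. %TGI = 100×[1 − AUC(treatment/d)/AUC(vehicle/d)] from fitted growth curves, with group means. Tumor lysates were immunoblotted for pS6.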

[8] = system: A-375; test: Antitumor activity against human A-375 cells harboring BRAF V600E/CDKN2A E61 mutant xenografted in mouse assessed as tumor growth inhibition at 5 mg/kg, po; assay type: functional; conditions: A-375, read-out: TGI; outline: as §1
[9] = system: CWR22R; test: Antitumor activity against human 22Rv1 cells harboring PIK3CA Q546R/TP53 Q331R mutant xenografted in mouse assessed as tumor growth inhibition at 10 mg/kg, po; assay type: functional; conditions: read-out: TGI
[10] = target: Mast/stem cell growth factor receptor Kit (Homo sapiens, UniProt P10721); test: Inhibition of Kit (unknown origin)
Mast/stem cell growth factor receptor Kit, sequence (P10721 whole entry): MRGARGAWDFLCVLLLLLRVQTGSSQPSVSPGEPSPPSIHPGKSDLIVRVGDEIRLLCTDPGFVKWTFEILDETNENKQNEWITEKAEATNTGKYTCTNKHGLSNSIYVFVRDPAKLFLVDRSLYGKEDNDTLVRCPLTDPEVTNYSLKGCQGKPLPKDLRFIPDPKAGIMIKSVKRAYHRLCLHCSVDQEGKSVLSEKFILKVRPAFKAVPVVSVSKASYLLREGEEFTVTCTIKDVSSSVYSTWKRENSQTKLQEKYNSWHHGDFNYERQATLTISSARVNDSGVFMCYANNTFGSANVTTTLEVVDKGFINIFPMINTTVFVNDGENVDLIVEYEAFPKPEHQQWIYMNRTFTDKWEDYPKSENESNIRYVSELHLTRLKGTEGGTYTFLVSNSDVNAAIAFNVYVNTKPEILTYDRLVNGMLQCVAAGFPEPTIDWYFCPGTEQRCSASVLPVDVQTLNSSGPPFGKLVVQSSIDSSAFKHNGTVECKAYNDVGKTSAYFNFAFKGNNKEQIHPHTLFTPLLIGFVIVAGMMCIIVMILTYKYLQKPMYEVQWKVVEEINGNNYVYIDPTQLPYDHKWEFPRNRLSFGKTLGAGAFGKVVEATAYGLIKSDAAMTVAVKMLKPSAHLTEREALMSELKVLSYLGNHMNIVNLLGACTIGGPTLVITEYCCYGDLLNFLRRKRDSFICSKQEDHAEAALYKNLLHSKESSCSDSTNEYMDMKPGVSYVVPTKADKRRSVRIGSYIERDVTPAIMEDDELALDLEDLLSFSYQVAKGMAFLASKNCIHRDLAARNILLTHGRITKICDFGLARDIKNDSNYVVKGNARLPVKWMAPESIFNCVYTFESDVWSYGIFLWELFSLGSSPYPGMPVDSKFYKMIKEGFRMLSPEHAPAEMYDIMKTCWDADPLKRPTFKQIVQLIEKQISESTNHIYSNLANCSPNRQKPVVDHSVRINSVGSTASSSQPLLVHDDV

[11] = system: A2058; test: Antitumor activity against human A2058 cells xenografted in mouse assessed as decrease in pS6 level at 5 mg/kg, po administered for 4 days and measured after 2 hrs in presence of 4-(2-(1H-indazol-4-yl)-6-((4-(methylsulfonyl)piperazin-1-yl)methyl)thieno[3,2-d]pyrimidin-4-yl)morpholine; assay type: functional, organism-based; conditions: time 98.0 hrs
[12] = target: Receptor-type tyrosine-protein kinase FLT3 (Homo sapiens, UniProt P36888); test: Inhibition of Flt3 (unknown origin)
Receptor-type tyrosine-protein kinase FLT3, sequence (P36888 whole entry): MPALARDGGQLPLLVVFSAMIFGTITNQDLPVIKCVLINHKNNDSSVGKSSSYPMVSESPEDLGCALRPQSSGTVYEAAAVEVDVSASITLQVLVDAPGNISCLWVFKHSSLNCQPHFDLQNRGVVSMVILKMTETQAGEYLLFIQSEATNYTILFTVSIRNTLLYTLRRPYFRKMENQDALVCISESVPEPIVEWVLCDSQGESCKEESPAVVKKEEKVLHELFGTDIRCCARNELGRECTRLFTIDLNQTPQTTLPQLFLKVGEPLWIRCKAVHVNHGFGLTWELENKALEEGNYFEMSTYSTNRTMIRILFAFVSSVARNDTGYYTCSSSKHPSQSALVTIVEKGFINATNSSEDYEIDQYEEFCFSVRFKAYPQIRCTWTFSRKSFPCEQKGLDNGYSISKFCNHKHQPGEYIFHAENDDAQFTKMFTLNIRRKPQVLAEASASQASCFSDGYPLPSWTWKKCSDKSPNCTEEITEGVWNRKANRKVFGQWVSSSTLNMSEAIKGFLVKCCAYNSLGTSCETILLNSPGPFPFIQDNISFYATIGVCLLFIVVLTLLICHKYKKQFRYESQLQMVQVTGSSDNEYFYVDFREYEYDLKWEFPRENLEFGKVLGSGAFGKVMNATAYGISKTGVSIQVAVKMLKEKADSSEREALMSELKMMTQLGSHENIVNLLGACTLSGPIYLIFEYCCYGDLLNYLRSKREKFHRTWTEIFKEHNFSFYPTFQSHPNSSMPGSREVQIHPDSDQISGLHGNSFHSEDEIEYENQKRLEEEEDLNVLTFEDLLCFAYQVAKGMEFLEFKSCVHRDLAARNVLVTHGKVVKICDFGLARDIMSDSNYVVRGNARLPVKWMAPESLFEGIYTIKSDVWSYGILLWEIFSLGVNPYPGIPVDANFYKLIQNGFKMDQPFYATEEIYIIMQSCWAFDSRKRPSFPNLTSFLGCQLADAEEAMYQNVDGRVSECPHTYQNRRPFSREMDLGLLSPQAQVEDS

[13] = system: NCI-H520; test: Antitumor activity against human NCI-H520 cells harboring TP53 W146 and CDKN2A G G45 mutant xenografted in mouse assessed as tumor growth inhibition at 10 mg/kg, po; assay type: functional; conditions: read-out: TGI
Outline: (§4)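 Human tumor xenografts in mice were dosed orally at the indicated mg/kg. Tumor volume was measured with calipers as (L×W×W)/2. %TGI = 100 × [1 − (AUC treatment/d)/(AUC vehicle/d)], using the area under the fitted tumor-growth curve per day for each dose group relative to vehicle.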

[14] = Antitumor activity against human A375.X1 cells xenografted in mouse assessed as tumor growth inhibition at 20 mg/kg, po administered every third day for 21 days; assay type: functional; conditions: A375.X1, 504 h, time 21 day, read-out: TGI; outline: as §3
[15] = Antitumor activity against human A375.X1 cells harboring BRAF V600E/CDKN2A E61 mutant xenografted in mouse assessed as tumor growth inhibition at 5 mg/kg, po; assay type: functional; conditions: A375.X1, read-out: TGI
Outline: (§5)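 Single-agent dose ranging in human tumor xenograft mice at 2.5, 5 or 10 mg/kg oral. Tumor volume was measured by caliper as (L×W×W)/2. %TGI = 100×[1 − AUC(treatment/d)/AUC(vehicle/d)] from the fitted growth curve per dose group, relative to vehicle.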

[16] = system: LOX IMVI; test: Antiproliferative activity against human LOX IMVI cells assessed reduction in cell viability incubated for 4 days in presence of 4-(2-(1H-indazol-4-yl)-6-((4-(methylsulfonyl)piperazin-1-yl)methyl)thieno[3,2-d]pyrimidin-4-yl)morpholine by celltiter-glo assay; assay type: functional; conditions: time 4 day
Outline: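 4-day CellTiter-Glo viability read-out on melanoma lines, cells exposed to increasing concentrations of each inhibitor alone and in combination.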

[17] = target: Dual specificity tyrosine-phosphorylation-regulated kinase 2 (Homo sapiens, UniProt Q92630); test: Inhibition of DYRK2 (unknown origin)
Dual specificity tyrosine-phosphorylation-regulated kinase 2, sequence (Q92630 whole entry): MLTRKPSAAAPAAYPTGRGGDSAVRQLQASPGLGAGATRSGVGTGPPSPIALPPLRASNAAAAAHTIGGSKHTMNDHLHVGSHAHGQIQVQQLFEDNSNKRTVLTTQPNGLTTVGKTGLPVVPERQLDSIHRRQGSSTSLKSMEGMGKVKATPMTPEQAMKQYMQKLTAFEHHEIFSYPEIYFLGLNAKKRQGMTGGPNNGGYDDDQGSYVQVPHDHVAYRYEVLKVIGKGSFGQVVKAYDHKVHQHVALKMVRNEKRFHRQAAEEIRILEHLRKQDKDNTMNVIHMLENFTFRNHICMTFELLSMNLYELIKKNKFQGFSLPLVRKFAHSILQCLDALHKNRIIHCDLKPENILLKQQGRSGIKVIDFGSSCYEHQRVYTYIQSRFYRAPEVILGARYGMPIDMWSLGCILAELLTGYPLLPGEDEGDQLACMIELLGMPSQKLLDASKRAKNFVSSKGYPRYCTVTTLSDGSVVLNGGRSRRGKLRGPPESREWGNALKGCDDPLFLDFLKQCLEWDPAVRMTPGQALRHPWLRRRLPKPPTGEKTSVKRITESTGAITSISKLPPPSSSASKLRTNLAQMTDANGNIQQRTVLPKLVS

[18] = system: 537-mel; test: Antitumor activity against human 537-mel cells harboring PTEN null mutation xenografted in mouse assessed as tumor growth inhibition at 5 mg/kg, po; assay type: functional; conditions: read-out: TGI; outline: as §1
[19] = target: Phosphatidylinositol 4,5-bisphosphate 3-kinase catalytic subunit alpha isoform (Homo sapiens, UniProt P42336); test: Inhibition of PI3Kalpha (unknown origin)
Phosphatidylinositol 4,5-bisphosphate 3-kinase catalytic subunit alpha isoform, sequence (P42336 whole entry, canonical isoform): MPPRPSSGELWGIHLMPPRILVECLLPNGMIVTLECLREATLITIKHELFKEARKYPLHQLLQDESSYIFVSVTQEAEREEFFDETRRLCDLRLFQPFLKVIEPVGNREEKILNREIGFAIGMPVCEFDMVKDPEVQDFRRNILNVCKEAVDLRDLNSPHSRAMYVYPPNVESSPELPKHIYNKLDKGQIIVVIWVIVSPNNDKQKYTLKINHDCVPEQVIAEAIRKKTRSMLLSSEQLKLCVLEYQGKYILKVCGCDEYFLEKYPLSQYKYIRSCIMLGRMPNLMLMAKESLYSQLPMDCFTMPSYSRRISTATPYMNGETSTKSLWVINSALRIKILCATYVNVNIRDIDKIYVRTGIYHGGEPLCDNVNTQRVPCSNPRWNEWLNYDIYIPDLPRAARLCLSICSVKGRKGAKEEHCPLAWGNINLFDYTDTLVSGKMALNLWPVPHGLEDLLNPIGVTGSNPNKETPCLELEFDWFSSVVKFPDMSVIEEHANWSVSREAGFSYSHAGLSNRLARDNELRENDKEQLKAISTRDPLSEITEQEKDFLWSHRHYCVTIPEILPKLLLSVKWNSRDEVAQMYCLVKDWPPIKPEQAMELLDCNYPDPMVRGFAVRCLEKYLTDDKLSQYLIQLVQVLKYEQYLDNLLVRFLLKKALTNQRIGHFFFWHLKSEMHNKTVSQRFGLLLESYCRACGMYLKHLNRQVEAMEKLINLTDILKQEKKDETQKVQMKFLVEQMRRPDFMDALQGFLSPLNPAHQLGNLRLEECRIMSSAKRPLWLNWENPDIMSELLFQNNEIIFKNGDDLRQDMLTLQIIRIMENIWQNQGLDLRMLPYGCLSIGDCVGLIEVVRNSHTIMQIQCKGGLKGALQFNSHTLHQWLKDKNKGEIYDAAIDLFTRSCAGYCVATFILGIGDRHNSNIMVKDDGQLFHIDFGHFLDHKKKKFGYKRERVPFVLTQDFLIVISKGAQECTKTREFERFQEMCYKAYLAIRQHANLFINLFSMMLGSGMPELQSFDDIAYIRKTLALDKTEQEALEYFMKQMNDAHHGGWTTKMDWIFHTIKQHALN

[20] = system: A2058; test: Antitumor activity against human A2058 cells harboring BRAF V600E/PTEN deletion mutant xenografted in mouse assessed as increase in BimL level at 15 mg/kg, po administered every third day for 21 days and measured after 8 hrs post dose by Western blot analysis; assay type: functional, organism-based; conditions: time 512.0 hrs
[21] = target: Protein kinase C alpha type (Homo sapiens, UniProt P17252); test: Inhibition of PKC alpha (unknown origin)
[22] = system: A2058; test: as §2, with “dose in presence of 4-(2-(1H-indazol-4-yl)-6-((4-(methylsulfonyl)piperazin-1-yl)methyl)thieno[3,2-d]pyrimidin-4-yl)morpholine” for “dose”; assay type: functional, organism-based; conditions: time 576.0 hrs
[23] = system: MX1; test: Antitumor activity against human MX1 cells harboring PTEN null mutation xenografted in mouse assessed as tumor growth inhibition at 5 mg/kg, po; assay type: functional; conditions: read-out: TGI; outline: as §4
[24] = system: 888-mel; test: Induction of apoptosis in human 888-mel cells assessed as increase in cleaved PARP level incubated for 24 hrs in presence of 4-(2-(1H-indazol-4-yl)-6-((4-(methylsulfonyl)piperazin-1-yl)methyl)thieno[3,2-d]pyrimidin-4-yl)morpholine by immunoblotting analysis; assay type: functional, cell-based
[25] = system: NCI-H460; test: Antitumor activity against human NCI-H460 cells harboring KRAS Q61H/PIK3CA E545K/LKB1 Q37/CDKN2A mutant xenografted in mouse assessed as tumor growth inhibition at 2.5 mg/kg, po; assay type: functional; conditions: read-out: TGI; outline: as §4
[26] = Antitumor activity against human LS174T-HM7 cells xenografted in mouse assessed as tumor growth inhibition at 10 mg/kg, po; assay type: functional; conditions: read-out: TGI; outline: as §5

Serine/threonine-protein kinase pim-2, sequence (Q9P1W9 whole entry): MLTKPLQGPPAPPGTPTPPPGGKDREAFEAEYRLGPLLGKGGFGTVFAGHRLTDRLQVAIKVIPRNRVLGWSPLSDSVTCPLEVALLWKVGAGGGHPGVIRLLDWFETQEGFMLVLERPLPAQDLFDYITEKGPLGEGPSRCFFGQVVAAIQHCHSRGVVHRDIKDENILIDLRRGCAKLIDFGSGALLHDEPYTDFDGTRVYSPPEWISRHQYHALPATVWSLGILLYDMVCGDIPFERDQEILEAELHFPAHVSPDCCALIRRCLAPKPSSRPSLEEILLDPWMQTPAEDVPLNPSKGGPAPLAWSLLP

IC50 [1]: > 10 µM
IC50 [2]: > 10 µM
IC50 [3]: > 10 µM
IC50 [10]: > 10 µM
IC50 [12]: > 10 µM
IC50 [17]: > 10 µM
IC50 [19]: > 10 µM
IC50 [21]: > 10 µM
SMILES: O=C(c1ccc(F)c(F)c1Nc1ccc(I)cc1F)N1CC(O)([C@@H]2CCCCN2)C1 [COBIMETINIB]
inhibition in vivo at 5 mg/kg [4]: 75%
inhibition in vivo at 10 mg/kg [5]: 96%
Activity [6]: Active
inhibition in vivo at 15 mg/kg [7]: 41%
inhibition in vivo at 5 mg/kg [8]: 120%
inhibition in vivo at 10 mg/kg [9]: 82.5%
Activity [11]: Active
inhibition in vivo at 10 mg/kg [13]: 21%
inhibition in vivo at 20 mg/kg [14]: 94%
inhibition in vivo at 5 mg/kg [15]: 106%
Activity [16]: 60%
inhibition in vivo at 5 mg/kg [18]: 94%
Activity [20]: Active
Activity [22]: Active
inhibition in vivo at 5 mg/kg [23]: 26%
Activity [24]: Active
inhibition in vivo at 2.5 mg/kg [25]: 32%
inhibition in vivo at 10 mg/kg [26]: 37%
